# Published values gathered from unrelated publications.
# Each line is one published result; the experiments were not run side by side.
# FPR1: fMet-Leu-Phe receptor (FPR1, Homo sapiens, UniProt P21462)
# SLC6A2: Sodium-dependent noradrenaline transporter (SLC6A2, Homo sapiens, UniProt P23975)
# MC4R: Melanocortin receptor 4 (MC4R, Homo sapiens, UniProt P32245)
# NQO2: Ribosyldihydronicotinamide dehydrogenase [quinone] (NQO2, Homo sapiens, UniProt P16083)
# DNA dC->dU-editing enzyme APOBEC-3B: DNA dC->dU-editing enzyme APOBEC-3B (Homo sapiens, UniProt Q9UH17)
# CHEK2 I157T: Serine/threonine-protein kinase Chk2 (CHEK2, Homo sapiens, UniProt O96017, I157T)
Structure (SMILES),target,test,test system,conditions,inhibition [%]
CCCCCCc1cc2c(=O)c(-c3nc4ccccc4n3C)c(C)oc2cc1OC(C)=O,FPR1,"calcium signal, antagonist",,50 µM,100
CCN1CCN(Cc2ccc(NC(=O)c3ccc(C)c(Oc4ccnc5[nH]ccc45)c3)cc2C(F)(F)F)CC1,"Serine/threonine-protein kinase 10 (STK10, Homo sapiens, UniProt O94804)","target engagement in cells, inhibitor, chemoproteomics",Huh-7,10 µM,-64.9
Cc1oc2cc(OC(=O)c3ccco3)ccc2c(=O)c1-c1nc2ccccc2n1C,FPR1,"calcium signal, antagonist",,50 µM,100
c1ccc(CCC2CCN(CCCCn3nnnc3C(c3ccccc3)c3ccccc3)CC2)cc1,SLC6A2,"transporter uptake, inhibitor",HEK293,1 µM,82.8
CC(=O)N[C@H]1CSSC[C@@H](C(=O)N[C@H](Cc2c[nH]c3ccccc23)C(N)=O)NC(=O)[C@H](Cc2ccccc2)NC(=O)[C@H](CCCNC(=N)N)NC1=O,MC4R,"ligand displacement, radioligand",,"10 µM, 40 min",0
Fc1ccc(C(c2ccc(F)cc2)c2nnnn2CCCN2CCC(CCCc3ccccc3)CC2)cc1,SLC6A2,"transporter uptake, inhibitor",HEK293,1 µM,23.8
O=C(Oc1ccc2c(=O)c(-c3ccccc3Cl)c(C(F)(F)F)oc2c1)c1cccs1,FPR1,"calcium signal, antagonist",,50 µM,100
Clc1ccc(C(c2ccccc2)c2nnnn2CCCCN2CCC(CCCc3ccccc3)CC2)cc1 (centres unmarked),SLC6A2,"transporter uptake, inhibitor",HEK293,1 µM,84.1
Cc1c(COc2c(F)cc(F)cc2F)c2c(n1C)C(=O)C(NCCCN(C)C)=CC2=O,NQO2,"cell-free assay, inhibitor",,1 µM,73
COc1ccccc1-c1c(C(F)(F)F)oc2cc(OC(=O)c3ccccc3)ccc2c1=O,FPR1,"calcium signal, antagonist",,50 µM,90
COc1cc(/C=C/C(=O)CC(=O)/C=C/c2ccc(O)c(OC)c2)ccc1O,DNA dC->dU-editing enzyme APOBEC-3B,"enzyme activity, inhibitor, fluorescence",,100 µM,75.2
Fc1ccc(C(c2ccc(F)cc2)c2nnnn2CCCCN2CCC(CCCc3ccccc3)CC2)cc1,SLC6A2,"transporter uptake, inhibitor",HEK293,1 µM,48
CNC(=O)c1cc(Oc2ccc(NC(=O)Nc3ccc(Cl)c(C(F)(F)F)c3)cc2)ccn1,CHEK2 I157T,"enzyme activity, inhibitor",,10 µM,-1
Clc1ccc(C(c2ccc(Cl)cc2)c2nnnn2CCCCN2CCC(c3ccccc3)CC2)cc1,SLC6A2,"transporter uptake, inhibitor",HEK293,1 µM,34
Cc1ccc(Nc2nccc(N(C)c3ccc4c(C)n(C)nc4c3)n2)cc1S(N)(=O)=O,CHEK2 I157T,"enzyme activity, inhibitor",,0.3 µM,-1
CC(CCC(=O)NCC(=O)O)C1CCC2C3C(O)CC4CC(O)CCC4(C)C3CC(O)C12C (centres unmarked),DNA dC->dU-editing enzyme APOBEC-3B,"enzyme activity, inhibitor, fluorescence",,100 µM,23.7
COc1ccccc1-c1c(C(F)(F)F)oc2cc(OC(=O)C(C)C)ccc2c1=O,FPR1,"calcium signal, antagonist",,50 µM,100
CCN(CC)c1ccc(C2=NNC(=O)CC2C)cc1[N+](=O)[O-] (centres unmarked),"3',5'-cyclic-AMP phosphodiesterase 4B (PDE4B, Homo sapiens, UniProt Q07343)","enzyme activity, inhibitor",,0.1 µM,21
Fc1ccc(C(c2ccc(F)cc2)c2nnnn2CCCCN2CCN(CCCc3ccccc3)CC2)cc1,SLC6A2,"transporter uptake, inhibitor",HEK293,1 µM,86.4
COc1ccccc1-c1c(C)oc2cc(OC(=O)c3ccco3)ccc2c1=O,FPR1,"calcium signal, antagonist",,50 µM,100
O=C(c1ccc(F)cc1)N(Cc1ccccc1)C1CCCCC1,"Cysteinyl leukotriene receptor 1 (CYSLTR1, Homo sapiens, UniProt Q9Y271)",ligand displacement,,10 µM,-7
Clc1ccc(C(c2ccccc2)c2nnnn2CCCCN2CCC(Cc3ccc(Cl)c(Cl)c3)CC2)cc1 (centres unmarked),SLC6A2,"transporter uptake, inhibitor",HEK293,1 µM,58.9
Cc1nnc2sc(C(=O)NCc3ccc(S(=O)(=O)C(F)(F)F)cc3)c(N)c2c1C,"Glutamate receptor ionotropic, NMDA 1 (Grin1, Rattus norvegicus, UniProt P35439)","ligand displacement, radioligand",,10 µM,14
O=C1N=C(N2CCCCN2)S/C1=C\c1ccc(F)cc1O,MC4R,"ligand displacement, radioligand",,10 µM,< 10
CC(=O)c1nn(CC(=O)N2C[C@H](F)C[C@H]2C(=O)Nc2cccc(Br)n2)c2ccc(-c3cnc(C)nc3)cc12,"Plasma kallikrein (KLKB1, Homo sapiens, UniProt P03952)","enzyme activity, inhibitor",,10 µM,20.8
Cc1c(COc2c(F)cc(F)cc2F)c2c(n1C)C(=O)C=C(NCCCN(C)C)C2=O,NQO2,"enzyme activity, inhibitor",,1 µM,98
Clc1ccc(CC2CCN(CCCCn3nnnc3C(c3ccccc3)c3ccccc3)CC2)cc1Cl,SLC6A2,"transporter uptake, inhibitor",HEK293,1 µM,63.9
CC/C(=N\NC(=O)NCc1cccc(O)c1)c1ccc(O)c(C)c1O,"Fibroblast growth factor receptor 4 (FGFR4, Homo sapiens, UniProt P22455, V550E)","enzyme activity, inhibitor",,0.1 µM,1.5
COC(=O)Nc1nc2ccc(C(=O)c3cccs3)cc2[nH]1,DNA dC->dU-editing enzyme APOBEC-3B,"enzyme activity, inhibitor, fluorescence",,100 µM,25.9
